Data as given in ChEMBL document CHEMBL4321824, “Structure-Activity Relationships of cyclo(l-Tyrosyl-l-tyrosine) Derivatives Binding to Mycobacterium tuberculosis CYP121: Iodinated Analogues Promote Shift to High-Spin Adduct” (J Med Chem, 2019).

These molecules were tested against T1, Cytochrome P450 (Mycobacterium tuberculosis, UniProt A0A0T9WNE5) (assay: Stability in Mycobacterium tuberculosis assessed as CYP121-catalyzed turnover). Details: not given; call rule not given here.
T1 sequence (A0A0T9WNE5 whole entry): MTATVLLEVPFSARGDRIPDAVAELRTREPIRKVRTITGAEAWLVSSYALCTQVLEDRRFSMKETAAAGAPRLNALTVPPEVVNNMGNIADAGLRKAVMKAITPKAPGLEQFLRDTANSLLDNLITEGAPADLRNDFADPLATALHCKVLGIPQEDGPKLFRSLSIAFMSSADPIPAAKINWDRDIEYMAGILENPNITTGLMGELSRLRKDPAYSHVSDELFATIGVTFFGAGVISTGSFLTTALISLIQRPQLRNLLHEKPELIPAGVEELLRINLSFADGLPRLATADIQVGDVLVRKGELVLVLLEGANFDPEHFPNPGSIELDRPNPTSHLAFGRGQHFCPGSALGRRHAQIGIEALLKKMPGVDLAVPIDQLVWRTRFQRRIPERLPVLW
Type: ADME

Row | Compound | Stability
1 | O=C1N[C@H]2Cc3ccc(O)c(c3)-c3cc(ccc3O)C[C@@H]1NC2=O | Unstable
2 | Cc1cc(C[C@@H]2NC(=O)[C@H](Cc3ccc(O)cc3)NC2=O)cc(C)c1O | Stable
3 | O=C1N[C@@H](Cc2cc(I)c(O)c(I)c2)C(=O)N[C@H]1Cc1ccc(O)cc1 | Stable
4 | O=C1N[C@@H](Cc2ccc(O)c(F)c2)C(=O)N[C@H]1Cc1ccc(O)cc1 | Stable
5 | Cc1cc(C[C@@H]2NC(=O)[C@H](Cc3ccc(O)cc3)NC2=O)ccc1O | Stable
6 | O=C1N[C@@H](Cc2ccc(O)c(Cl)c2)C(=O)N[C@H]1Cc1ccc(O)cc1 | Stable
7 | O=C1N[C@@H](Cc2ccc(O)c(Br)c2)C(=O)N[C@H]1Cc1ccc(O)cc1 | Stable
8 | Cc1cc(O)cc(C)c1C[C@@H]1NC(=O)[C@H](Cc2ccc(O)cc2)NC1=O | Stable
9 | Cc1cc(O)ccc1C[C@@H]1NC(=O)[C@H](Cc2ccc(O)cc2)NC1=O | Stable

What follows are molecules tested on Mycobacterium tuberculosis (assay: Antimycobacterial activity against Mycobacterium tuberculosis H37Rv assessed as reduction in bacterial growth after 7 days by resazurin based fluorescence assay). Details: 168 h.
Type: functional
Procedure, shortened: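 Mtb H37Rv grown in 7H9 with ADC to OD 0.6–0.8, then diluted to OD600 0.001 and added to 1:2 serial compound dilutions (usually from 100 µM; 0.1% DMSO). Incubated 7 days at 37 °C, then 0.05% w/v resazurin for 24 h at 37 °C. Fluorescence read at 590 nm, background subtracted, and survival expressed relative to untreated wells. Rifampicin served as positive control.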

Row | Compound | MIC [µM]
10 | Cc1cc(C[C@@H]2NC(=O)[C@H](Cc3ccc(O)cc3)NC2=O)cc(C)c1O | > 100
11 | O=C1N[C@@H](Cc2cc(I)c(O)c(I)c2)C(=O)N[C@H]1Cc1ccc(O)cc1 | > 100
12 | O=C1N[C@@H](Cc2ccc(O)c(F)c2)C(=O)N[C@H]1Cc1ccc(O)cc1 | > 100
13 | Cc1cc(C[C@@H]2NC(=O)[C@H](Cc3ccc(O)cc3)NC2=O)ccc1O | > 100
14 | O=C1N[C@@H](Cc2ccc(O)c(Cl)c2)C(=O)N[C@H]1Cc1ccc(O)cc1 | > 100
15 | O=C1N[C@@H](Cc2ccc(O)c(Br)c2)C(=O)N[C@H]1Cc1ccc(O)cc1 | > 100
16 | Cc1cc(O)cc(C)c1C[C@@H]1NC(=O)[C@H](Cc2ccc(O)cc2)NC1=O | > 100
17 | Cc1cc(O)ccc1C[C@@H]1NC(=O)[C@H](Cc2ccc(O)cc2)NC1=O | > 100

Each molecule was assayed against T1, Cytochrome P450 (assay: Binding affinity to Mycobacterium tuberculosis CYP121 expressed in Escherichia coli HMS174 (DE3) at 120 uM by UV-visible scanning spectrophotometric analysis). Details: not given.

Row | Compound | Activity
18 | Cc1cc(O)cc(C)c1C[C@@H]1NC(=O)[C@H](Cc2ccc(O)cc2)NC1=O | Not Active

What follows are molecules tested against T1, Cytochrome P450 (assay: Binding affinity to Mycobacterium tuberculosis His6-tagged CYP121 assessed as compound-adduct formation by measuring high spin complex at 0.5 to 2 mM incubated for 20 mins by EPR Spectroscopic method (reference value: 0%)). Details: not given.
Procedure, shortened: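 EPR samples contained 155 µM CYP121 (untagged or His6-tagged) in 100 mM HEPES, 100 mM KCl, pH 7.5, with ligand or DMSO at a final 0.5–2 mM depending on solubility. Samples were incubated 20 min at room temperature and briefly centrifuged before spectra were recorded; the high-spin heme signal was assessed.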

Row | Compound | Activity [%]
19 | Cc1cc(C[C@@H]2NC(=O)[C@H](Cc3ccc(O)cc3)NC2=O)cc(C)c1O | 62
20 | O=C1N[C@@H](Cc2cc(I)c(O)c(I)c2)C(=O)N[C@H]1Cc1ccc(O)cc1 | 38
21 | O=C1N[C@@H](Cc2ccc(O)c(F)c2)C(=O)N[C@H]1Cc1ccc(O)cc1 | 1.2
22 | Cc1cc(C[C@@H]2NC(=O)[C@H](Cc3ccc(O)cc3)NC2=O)ccc1O | 11
23 | O=C1N[C@@H](Cc2ccc(O)c(Cl)c2)C(=O)N[C@H]1Cc1ccc(O)cc1 | 21
24 | O=C1N[C@@H](Cc2ccc(O)c(Br)c2)C(=O)N[C@H]1Cc1ccc(O)cc1 | 68
25 | Cc1cc(O)cc(C)c1C[C@@H]1NC(=O)[C@H](Cc2ccc(O)cc2)NC1=O | 1.9
26 | Cc1cc(O)ccc1C[C@@H]1NC(=O)[C@H](Cc2ccc(O)cc2)NC1=O | 0.6

The molecules below were run against T1, Cytochrome P450 (assay: Binding affinity to Mycobacterium tuberculosis His6-tagged CYP121 assessed as compound-adduct formation by measuring high spin complex by UV-visible scanning spectrophotometric analysis relative to control). Details: not given.
Design: concentration or dose not given beside the values
Procedure, shortened: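 Fraction of high-spin heme taken from UV-Vis titration spectra of CYP121 (untagged or His6-tagged; 3–4 µM, 25 °C, 100 mM potassium phosphate, 200 mM KCl, pH 7.8). %HS calculated from absorbances at 415 and 393 nm using LS and HS extinction coefficients.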

Row | Compound | Activity [%]
27 | Cc1cc(C[C@@H]2NC(=O)[C@H](Cc3ccc(O)cc3)NC2=O)cc(C)c1O | 75
28 | O=C1N[C@@H](Cc2cc(I)c(O)c(I)c2)C(=O)N[C@H]1Cc1ccc(O)cc1 | 74
29 | O=C1N[C@@H](Cc2ccc(O)c(F)c2)C(=O)N[C@H]1Cc1ccc(O)cc1 | 36
30 | Cc1cc(C[C@@H]2NC(=O)[C@H](Cc3ccc(O)cc3)NC2=O)ccc1O | 91
31 | O=C1N[C@@H](Cc2ccc(O)c(Cl)c2)C(=O)N[C@H]1Cc1ccc(O)cc1 | 68
32 | O=C1N[C@@H](Cc2ccc(O)c(Br)c2)C(=O)N[C@H]1Cc1ccc(O)cc1 | 85
33 | Cc1cc(O)cc(C)c1C[C@@H]1NC(=O)[C@H](Cc2ccc(O)cc2)NC1=O | 1
34 | Cc1cc(O)ccc1C[C@@H]1NC(=O)[C@H](Cc2ccc(O)cc2)NC1=O | 20

These molecules were tested against T1, Cytochrome P450 (assay: Binding affinity to Mycobacterium tuberculosis His6-tagged CYP121 by UV-visible scanning spectrophotometric analysis). Details: not given.
Procedure, shortened: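 Spectrophotometric titration of 3–4 µM CYP121 (untagged or N-terminal His6-tagged) at 25 °C in 100 mM potassium phosphate, 200 mM KCl, pH 7.8. Ligand in DMSO added stepwise from 0 µM until no further spectral change; spectra recorded 250–800 nm. Difference spectra taken against ligand-free enzyme, and peak-minus-trough ΔAmax plotted against [ligand]. KD obtained by hyperbolic fit, or Hill fit for sigmoidal data.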

Row | Compound | Kd [µM]
35 | Cc1cc(C[C@@H]2NC(=O)[C@H](Cc3ccc(O)cc3)NC2=O)cc(C)c1O | 15.1
36 | O=C1N[C@@H](Cc2cc(I)c(O)c(I)c2)C(=O)N[C@H]1Cc1ccc(O)cc1 | 9.1
37 | O=C1N[C@@H](Cc2ccc(O)c(F)c2)C(=O)N[C@H]1Cc1ccc(O)cc1 | 12.8
38 | Cc1cc(C[C@@H]2NC(=O)[C@H](Cc3ccc(O)cc3)NC2=O)ccc1O | 1.1
39 | O=C1N[C@@H](Cc2ccc(O)c(Cl)c2)C(=O)N[C@H]1Cc1ccc(O)cc1 | 1.5
40 | O=C1N[C@@H](Cc2ccc(O)c(Br)c2)C(=O)N[C@H]1Cc1ccc(O)cc1 | 0.46
41 | Cc1cc(O)cc(C)c1C[C@@H]1NC(=O)[C@H](Cc2ccc(O)cc2)NC1=O | > 100
42 | Cc1cc(O)ccc1C[C@@H]1NC(=O)[C@H](Cc2ccc(O)cc2)NC1=O | 39.8
